Source: PubChem (several laboratories)
SENP1 FRET inh: blocks the human SENP1 SUMO protease catalytic domain; inhibition, % at 10 µM; recombinant SENP1 catalytic domain, CyPet-SUMO1-YPet FRET cleavage; Q9P0U3; hit rate 0.21% among 360,000;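 active means inhibition at least 30% at 10 µM, raw YFP signal under a set limit, fluorescence ratio 0.5 to 1.5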;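 further: 0% = enzyme with DMSO and 100% = no enzyme wells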
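Assay system – human recombinant His6-tagged SENP1 catalytic domain enzyme · Input – SENP1 enzyme, 20 pM final · Buffer or medium – Tris pH 8 buffer plus EDTA, NaCl, BME, BSA, NP40, catalase · Schedule – 50 min reaction at room temperature · Technique – FRET read of cyan and yellow fluorescence · Control set – no-enzyme wells low, DMSO-plus-enzyme wells high control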
ABCB6 inh MLPCN: human ABCB6 transporter inhibition | Q9NP58 | K562-ABCB6 porphyrin accumulation, flow cytometry, 1 h; stronger effect = lower value | fluorescence ratio to DMSO, % at 10 µM | hit rate 0.19% among 360,000 | AID 602162;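 active means fluorescence ratio to DMSO below 75%, the collection mean minus 3 SD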;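 further: signal is porphyrin accumulated inside mitochondria; 100% equals median channel fluorescence of DMSO control wells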
Target sequence (Q9NP58 whole entry, looked up): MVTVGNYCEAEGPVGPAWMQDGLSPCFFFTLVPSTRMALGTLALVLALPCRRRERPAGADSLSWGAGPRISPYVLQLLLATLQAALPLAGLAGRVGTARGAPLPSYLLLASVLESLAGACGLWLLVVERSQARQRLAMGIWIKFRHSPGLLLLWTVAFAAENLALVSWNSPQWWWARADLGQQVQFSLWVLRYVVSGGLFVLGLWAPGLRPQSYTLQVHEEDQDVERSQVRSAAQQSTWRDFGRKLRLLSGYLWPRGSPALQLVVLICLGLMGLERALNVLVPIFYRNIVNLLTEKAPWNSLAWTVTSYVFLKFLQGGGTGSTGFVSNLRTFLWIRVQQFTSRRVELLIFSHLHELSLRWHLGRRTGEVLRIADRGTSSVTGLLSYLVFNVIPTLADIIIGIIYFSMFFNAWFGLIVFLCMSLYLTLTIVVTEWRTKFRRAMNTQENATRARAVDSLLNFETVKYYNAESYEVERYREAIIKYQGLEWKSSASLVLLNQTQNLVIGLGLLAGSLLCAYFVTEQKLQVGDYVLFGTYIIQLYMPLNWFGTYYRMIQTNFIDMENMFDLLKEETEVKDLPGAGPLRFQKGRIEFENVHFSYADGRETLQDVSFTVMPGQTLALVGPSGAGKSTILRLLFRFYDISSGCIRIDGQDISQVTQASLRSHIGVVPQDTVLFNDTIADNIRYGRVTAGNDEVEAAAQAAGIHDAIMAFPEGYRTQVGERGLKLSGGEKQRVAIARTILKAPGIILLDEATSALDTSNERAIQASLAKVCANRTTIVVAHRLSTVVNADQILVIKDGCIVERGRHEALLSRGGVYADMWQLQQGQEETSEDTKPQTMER
iPSC survival up: enhancers of human iPSC single-cell survival | hiPSC single-cell survival, ATPlite luminescence; 100% = ROCK inhibitor wells, 0% = DMSO | survival enhancement, % at 20 µM | hit rate 0.044% among 360,000; in the data active means survival enhancement above about 18%;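 further: cells exposed to compounds for 16 hours before the ATP read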
FAS-TE inh: FAS thioesterase (human) inhibition | P49327 | recombinant FAS-TE, OMFH fluorogenic substrate, fluorescence endpoint | inhibition, % at 15 µM | hit rate 0.67% among 360,000;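 active means compounds whose normalised, plate-corrected inhibition of enzyme fluorescence in the single-dose primary screen is 50% or more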;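 further: 0% = DMSO with enzyme and 100% = substrate without enzyme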
FAS-TE conf: confirmation of human fatty acid synthase thioesterase inhibitors; inhibition, % at 15 µM; shares compounds with FAS-TE inh; hit rate 45% among 2,300; recombinant FAS-TE, OMFH fluorogenic substrate, fluorescence;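 active means compounds inhibiting the enzyme by at least 50% at 15 µM in any one of the replicates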;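 further: 0% = enzyme with DMSO only and 100% = wells lacking enzyme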
SENP1 conf: SENP1 (human) inhibition, single concentration confirmation; shares compounds with SENP1 FRET inh; recombinant SENP1, CyPet-SUMO1-YPet FRET cleavage; inhibition, % at 10 µM; hit rate 34% among 520; AID 651678; in the data active means inhibition mostly above about 35%, no sharp cut-off; inactive means mostly below about 32%;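 further: 0% = enzyme with DMSO and 100% = no enzyme control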
SENP1 kin conf: SENP1 (human) inhibition, kinetic confirmation; shares compounds with SENP1 FRET inh; recombinant SENP1, CyPet-SUMO1-YPet FRET kinetic cleavage; inhibition, % at 10 µM; hit rate 26% among 520; in the data active means inhibition mostly above about 32%, no sharp cut-off; inactive means mostly below about 29%;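 further: 0% = DMSO with enzyme and 100% = no enzyme substrate only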
Numbers without * were called inactive; / = no result shown. Sampled rows, rich in hits. Any-hit rate of the full collection: about 1.1%.

SMILES | SENP1 FRET inh | ABCB6 inh MLPCN | iPSC survival up | FAS-TE inh | SENP1 conf | SENP1 kin conf | others
COc1ccccc1NC(=O)COC(=O)c1cn(C)c2ccccc12 | 0 | 92 | 4 | 16 | / | /
NC1=NC(=O)N2CC12 (stereo not drawn) | 0 | 98 | -1 | -6 | / | /
Nc1cccc2c1Cc1cc([N+](=O)[O-])ccc1-2 | 73* | 99 | -1 | 1 | 0 | 0
C=C1C(=O)OC2CC3(C)OC3CCC(C)=CC(OC(C)=O)C12 (stereo not drawn) | 2 | 100 | -3 | -9 | / | /
Cc1ccc(NC(=O)CC[C@H]2O[C@@H](n3cnc4c(NC(=O)c5ccccc5)ncnc43)[C@H](O)[C@@H]2O)cc1C | 3 | 99 | 4 | -10 | / | /
CCOC(=O)[C@]12Cc3cc(Cl)ccc3[C@H]1N(C(C)C)C(=O)c1ccccc12 | 1 | 98 | -2 | 68* | / | / | FAS-TE conf=11
Cc1cc(/C=C2\C(=O)NC(=O)N(C)C2=O)c(C)n1-c1ccc2c(c1)OCO2 | 35* | 96 | -2 | -7 | -21 | 19
CCCCn1c(O)c(C=NCCCn2ccnc2)c(=O)[nH]c1=O | 2 | 100 | 1 | -3 | / | /
COc1ccc(N=Nc2c(O)[nH]c(=S)[nH]c2=O)cc1 | 48* | 101 | -1 | -8 | 43* | 29
Cc1cccc(N2C(=O)/C(=C/c3ccc(N4CCN(C)CC4)o3)C(=O)NC2=S)c1C | 34* | 118 | 1 | -10 | / | /
NS(=O)(=O)c1ccc(N=Nc2c(O)[nH]c(=S)[nH]c2=O)cc1 | -5 | 97 | 0 | 0 | / | /
